Experimental data taken from PMC3786204 (Journal of immunology (Baltimore, Md. : 1950), 2013).

Tests used:
Assay type in all cases: cell-based, human
DENV3 specific CTL = assay: Surface CD8 expression on DENV3 epitope specific CTL; settings: CTL primed against DENV3 NS3 399–407 KLNDWDFVV
How it was run: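 CD8+ T cells were negatively selected from HIV-1-seronegative HLA-A*0201 donors and plated at 7.5×10^5/well. They were primed with DENV3 epitope-pulsed αDC1 (7.5×10^4/well) plus γ-irradiated J558-CD40L cells (5×10^4/well). rhIL-2 (50 IU/ml), rhIL-7 (10 ng/ml) and rhIL-15 (1 ng/ml) were added at day 4. CTL were tested against serotype-variant peptides, with CD8 read by flow cytometry.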

autologous iDC [1] = assay: 4 h 51Cr-release cytotoxicity assay; settings: 1 μg/ml peptide, TLN9-specific CTL
How it was run: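 Targets were autologous iDC, generated by culturing monocytes 5–7 days in IMDM with 10% FBS, GM-CSF and IL-4 (both 1000 IU/ml), then peptide-pulsed. Effectors were CTL primed in vitro from CD8+ T cells of HIV-1-seronegative HLA-A*0201 donors, using peptide-pulsed αDC1. Lysis was read by standard 4 h 51Cr release.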

[2] = test system: HIV-1 p24 Gag151–159 specific CTL; assay: Surface CD8 expression on peptide reactive CTL; settings: TLN9-specific CTL, gated on IFN-γ producing cells; CTL lines from 5 donors
How it was run: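 CTL lines were primed in vitro from 5 HIV-1-naïve donors and maintained with IL-2 (200 IU/ml) and IL-7 (10 ng/ml). They were restimulated with peptide variants and assessed by intracellular cytokine staining with anti-CD28/CD49d and Golgistop/Golgiplug. CD8 MFI was read on IFN-γ-producing cells by multiparameter flow cytometry. Statistics used one-way ANOVA with Tukey post hoc test.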

iDC = assay: Microscopy of iDC:CTL co-cultures; settings: 24 h co-culture, light microscopy
How it was run: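 CTL (2×10^5 cells/well) were added to day-5 autologous iDC cultures with 1 μg/ml irrelevant, priming or variant 9mer peptide. Co-cultures were examined by light microscopy after 24h. For SEM, cells grew on glass coverslips removed at 24h, fixed in 2.5% glutaraldehyde in PBS and post-fixed in 1% aqueous osmium tetroxide.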

[3] = test system: autologous pre-activated CD4+ T cells; assay: CTL cytotoxicity against peptide-pulsed CD4+ T cell targets; settings: targets pulsed with 1 μg/mL peptide, 18h co-culture
How it was run: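 Targets: PBMC activated 5 days with PHA (1μg/ml) and rIL-2 (100 IU/ml), then CD4+ cells negatively selected, pulsed 1 h with 1μg/mL peptide and washed. Co-cultured with CTL 18h at 37°C at CTL:target 3:1, 1:1, 0.3:1 and 0:1. Stained for CD4/CD8, fixed/permeabilized, 7-AAD 20 min at 37°C. Linear 7-AAD on singlet CD4+ events scored G1, S/G2 and sub-G1 fractions. 4 experiments.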

[4] = test system: Gag77–85 reactive CTL from HIV-1 positive donor; assay: Surface CD8 expression on memory CTL expanded from HIV-1 positive donor PBMC; settings: CTL expanded from PBMC 6 months post seroconversion
autologous iDC [5] = assay: Flow cytometry viability and recovery of iDC in CTL:DC co-cultures; settings: CTL and iDC co-culture, 6h, 3:1 CTL:DC
How it was run: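 CTL were added to day-5 autologous iDC for 6h at 3:1 (CTL:DC). Cultures had no peptide, irrelevant control, priming or variant peptide; titration used decreasing cognate peptide down to .001 μg/ml. Cell loss came from recovered cell-type ratios gated by light scatter and CD3 (T cells) or CD86 (DC). Viability of DC-gated events used LIVE/DEAD Aqua. Three experiments, ± standard error.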

DC [6] = assay: DC IL-12p70 producing capacity after CD40L stimulation; settings: exogenous TNF-α 50 ng/ml, 48h, then CD40L stimulation
DC [7] = assay: DC maturation, surface CD86 by flow cytometry; settings: 48h; for Effect on CTL-induced DC maturation (CD86 enhancement): PLN9 expressing DC + CTL, sTNF-R1 0.1 μg/ml, sIFNγ-R1 1 μg/ml
How it was run: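 Day 5 autologous immature DC were co-cultured for 48h with TLN9-specific CTL (2×10^5 cells/well) plus variant peptide PLN9 (1 μg/ml), with or without blockers sTNF-RI (0.1 μg/ml) or IFNγ-R1 (1 μg/ml). Controls were TNF-α (50 ng/ml)-matured DC and peptide-exposed DC without CTL. DC surface CD86 was measured by flow cytometry.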

KLNDWDFVV [reference compound]
CD8 expression on reactive CTL (DENV3 specific CTL): down-regulation of CD8

KLTDWDFVV
CD8 expression on reactive CTL (DENV3 specific CTL): CD8 expression was maintained

PLNAWVKVV [PLN9]
CTL lytic activity against peptide-labeled iDC (autologous iDC [1]): dramatically reduced
Surface expression of CD8 on peptide reactive CTL [2]: maintained
DC morphology / survival in co-culture with CTL (iDC): pronounced webbed network of long cellular extensions
Killing of peptide-labeled CD4+ T cell targets by TLN9-specific CTL [3]: not effectively killed

RTNDWDFVV
CD8 expression on reactive CTL (DENV3 specific CTL): CD8 expression was maintained

SLFNTVATL
CD8 expression on reactive CTL [4]: down-regulation occurred

TLNAWVKVV [TLN9]
CTL lytic activity against peptide-labeled iDC (autologous iDC [1]): showed lytic activity
Surface expression of CD8 on peptide reactive CTL [2]: decreased
DC morphology / survival in co-culture with CTL (iDC): failed to survive
Peptide concentration at which a substantial drop in killing occurs (autologous iDC [5]): .001 µg/mL

TNF-α
IL-12p70 producing ability of DC matured with the factor (DC [6]): curtailed
CD86 expression of DC matured with the factor (DC [7]; exogenous TNF-α 50 ng/ml): high levels of CD86

B1: sIFNγ-rec1: soluble IFN-γ receptor 1, IFN-γ blocker (protein, UniProt P15260 18-245, looked up)
extracellular domain: EMGTADLGPSSVPTPTNVTIESYNMNPIVYWEYQIMPQVPVFTVEVKNYGVKNSEWIDACINISHHYCNISDHVGDPSNSLWVRVKARVGQKESAYAKSEEFAVCRDGKIGPPKLDIRKEEKQIMIDIFHPSVFVNGDEQEVDYDPETTCYIRVYNVYVRMNGSEIQYKILTQKEDDCDEIQCQLAIPVSSLNSQYCVSAEGVLHVWGVTTEKSKEVCITIFNSSIKG
modifications: extracellular domain
Effect on CTL-induced DC maturation (CD86 enhancement) (DC [7]): did not inhibit

B2: sTNF-rec1: Human soluble TNF receptor I, TNF-α blocker (protein, UniProt P19438 30-211, looked up)
extracellular domain: LVPHLGDREKRDSVCPQGKYIHPQNNSICCTKCHKGTYLYNDCPGPGQDTDCRECESGSFTASENHLRHCLSCSKCRKEMGQVEISSCTVDRDTVCGCRKNQYRHYWSENLFQCFNCSLCLNGTVHLSCQEKQNTVCTCHAGFFLRENECVSCSNCKKSLECTKLCLPQIENVKGTEDSGTT
modifications: extracellular domain
Effect on CTL-induced DC maturation (CD86 enhancement) (DC [7]): partially reduced
